Bioassay records (PubChem)
Rows were chosen to be rich in hits. Some 3.8% of all compounds tested hit in one or more screens of this group.
Kir21 inh: inhibitors of mouse Kir2.1 inward-rectifier potassium channel. hit rate 0.85% among 310,000. HEK293-Kir2.1, FluxOR thallium flux fluorescence; hits give low values. P35561. B-score at 10 µM;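 active = fluorescence ratio B-score at or below minus 3 SD of library scores, with starting-brightness B-score within 2 SD, cut at about -4.2 in these data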;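 also: channel flux triggered by added potassium and thallium sulfate stimulus; B-score of peak minus minimum fluorescence over baseline after thallium stimulus; more negative B-score means stronger Kir2.1 block with less thallium influx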
KCNQ1 act: potentiators or activators of human KCNQ1 potassium channel | P51787 | CHO-K1 KCNQ1, thallium flux FluxOR fluorescence; hits give high values | B-score at 10 µM | hit rate 0.35% among 310,000;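 active = fluorescence ratio B-score, a plate-corrected score, at least three library SD, with initial intensity B-score within 5 SD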
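Assay system: CHO-K1 cells stably expressing KCNQ1. Medium: assay buffer for compound exposure, DMSO matched across wells. Timing: 37 °C overnight plating, 90-min dark dye load, 20-min compound pretreatment. Signal: kinetic FluxOR fluorescence, 10 s baseline plus 110 s post-stimulus.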
KCNQ1 inh: inhibitors of human KCNQ1 potassium channel | P51787 | CHO-K1 KCNQ1, FluxOR thallium flux fluorescence; hits give high values | B-score at 10 µM | hit rate 1.3% among 310,000 | AID 2642;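 active = compounds whose thallium flux B-score, printed positive for inhibition, exceeds three library SD while starting fluorescence stays within three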;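 also: channel opened by potassium depolarization with thallium stimulus after 20 min compound exposure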
KCNK3 block: human KCNK3 channel inhibition, primary screen; O14649; CHO-KCNK3 thallium flux, FluxOR fluorescence; hits give low values; AID 602410; B-score at 10 µM; hit rate 0.84% among 340,000;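 active = B-score under library mean minus 4 SD, starting fluorescence ratio at most library mean plus 5 SD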;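 also: more negative B-score means stronger inhibition of thallium flux through KCNK3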
Target sequence (O14649 whole entry, looked up): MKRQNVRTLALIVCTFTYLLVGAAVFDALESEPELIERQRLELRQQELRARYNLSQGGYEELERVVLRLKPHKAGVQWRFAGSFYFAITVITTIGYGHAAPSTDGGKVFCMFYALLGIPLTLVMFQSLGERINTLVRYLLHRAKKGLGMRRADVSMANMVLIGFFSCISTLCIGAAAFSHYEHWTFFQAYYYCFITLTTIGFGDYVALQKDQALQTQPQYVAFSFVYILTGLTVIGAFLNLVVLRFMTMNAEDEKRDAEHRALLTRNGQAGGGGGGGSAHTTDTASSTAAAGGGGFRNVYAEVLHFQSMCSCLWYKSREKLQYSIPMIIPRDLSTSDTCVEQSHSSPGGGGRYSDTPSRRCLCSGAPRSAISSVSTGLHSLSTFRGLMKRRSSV
hERG rescue: compounds protecting human hERG from proarrhythmic drug block; activation (rescue from dofetilide block), less the hit threshold, % at 10 µM; CHO-hERG, FluxOR thallium flux, dofetilide IC70 present; hit rate 0.51% among 310,000;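 active = activation above the mean of controls blocked by dofetilide plus 5 SD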;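 also: thallium influx through hERG after potassium depolarization seen as dye fluorescence rise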
KCNK9 block: inhibitors of human KCNK9 two-pore domain potassium channel; Q9NPC2; HEK293 KCNK9, FluxOR thallium flux fluorescence; hits give low values; B-score at 10 µM; hit rate 1.2% among 310,000; AID 488922;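 active = ratio B-score over 3 SD below the library mean, with starting fluorescence within 5 SD of its mean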;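 also: negative B-score means less thallium flux so channel inhibition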
KCNQ1 inh valid: reconfirmed blocker of the human KCNQ1 potassium channel; shares compounds with KCNQ1 inh; KCNQ1 cell line, FluxOR thallium flux fluorescence; inhibition, % at 10 µM; hit rate 93% among 1,600; AID 588353;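 active = primary screen active, with duplicate mean exceeding buffer control mean plus 3 SD of buffer wells, cut at about 28% in these data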;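 also: 0% = buffer control ratio and 100% = XE991 inhibitor control ratio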
CHO KCNQ1 ctr: counter-screen for KCNQ1 inhibitors: effect in parental CHO cells | parental CHO-K1, FluxOR thallium flux fluorescence ratio; hits give low values; zero means no signal rise above baseline | fluorescence ratio (Tl flux) at 10 µM | shares compounds with KCNQ1 inh | hit rate 21% among 1,600;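 active = mean of duplicate thallium-flux fluorescence ratios in parental host cells more than 5 SD below the buffer control mean, cut at about 0.38 in these data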;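 also: ratio is peak minus minimum fluorescence divided by baseline fluorescence; actives read low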
KCNQ2 inh: KCNQ1 inhibitor that also blocks rat KCNQ2 channel | shares compounds with KCNQ1 inh | KCNQ2 cells, FluxOR thallium flux fluorescence | inhibition, % at 10 µM | hit rate 71% among 1,600;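 active = mean percent inhibition of the KCNQ2 thallium signal more than 5 SD above the buffer-only control wells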;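 also: KCNQ2 expressed in CHO cells; 0% = buffer control wells and 100% = XE-991 inhibitor control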
KCNQ1 KCNE1 spec: human KCNQ1/KCNE1 inhibition in KCNQ1 specificity screen | shares compounds with KCNQ1 inh | inhibition, % at 10 µM | hit rate 77% among 1,600 | KCNQ1/KCNE1 cells, FluxOR thallium flux fluorescence;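 active = mean percent inhibition of duplicate wells above the buffer-only control mean plus 3 SD of those controls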;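 also: 0% = buffer only wells and 100% = XE-991 inhibitor control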
KCNK3 confirm: confirmation of human KCNK3 two-pore domain potassium channel inhibitors; shares compounds with KCNK3 block; CHO-KCNK3 thallium flux, FluxOR fluorescence; 0% buffer, 100% carvedilol maximal block; ratio percent of control, % at 10 µM; hit rate 99% among 2,400; AID 651638;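 active = ratio percent of control, averaged over triplicates, above buffer control mean plus 5 SD, cut at about 64% in these data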;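 also: ratio is the fluorescence rise from min to max over baseline after thallium stimulus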
KCNK3 uninduced: KCNK3 inhibitor counter-screen hit in non-induced cells. hit rate 40% among 2,400. AID 651747. non-induced KCNK3 parental cells, FluxOR thallium flux; hits give low values. shares compounds with KCNK3 block. thallium flux ratio (lower = more inhibition) at 10 µM;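 active = thallium flux ratio, averaged over three wells, more than 5 SD below the buffer control mean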;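 also: host cells are CHO cells without KCNK3 induction; ratio is peak minus trough fluorescence over baseline then normalized to buffer controls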
Numbers without * were called inactive; i = inactive; x = no result shown; + = active, no number.

SMILES | Kir21 inh | KCNQ1 act | KCNQ1 inh | KCNK3 block | hERG rescue | KCNK9 block | KCNQ1 inh valid | CHO KCNQ1 ctr | KCNQ2 inh | KCNQ1 KCNE1 spec | KCNK3 confirm | KCNK3 uninduced
CC(C)COC(=O)NCCCOC(=O)Nc1ccccc1 | 2.4 | i | i | i | -7 | i | x | x | x | x | x | x
COc1cccc(-c2nc(NC3CCCC3)c3ccccc3n2)c1O | -1.4 | i | 9* | -13* | -8 | i | 140* | 0.32* | 126%* | 98%* | 133* | i
CCCN1CCc2c(sc(NC(=O)c3ccc(S(=O)(=O)N(C)c4ccccc4)cc3)c2C(=O)NC)C1 | -0.14 | i | 15* | -9* | -30 | i | 144* | 0.28* | i | + | 171* | 0.055*
O=C(NCc1nc2ccccc2[nH]1)C1=C[C@H](C2CCCCC2)C[C@H](OCc2ccc(CO)cc2)O1 | -0.14 | i | i | i | -7 | i | x | x | x | x | x | x
O=C(Nc1cccc(Cl)c1)N1CCSc2cc(Cl)ccc21 | 0.06 | i | 9* | i | -17 | i | 119* | 0.45 | 111%* | 68%* | x | x
Cc1onc(-c2ccccc2)c1C(=O)N(CC(C)C)c1c(N)n(CC(C)C)c(=O)[nH]c1=O | x | x | x | i | x | x | x | x | x | x | x | x
Cc1nnc(SCc2nnc(-c3cccs3)o2)n1Cc1ccccc1 | 0.38 | i | i | i | 1 | i | x | x | x | x | x | x
CC1(C2(O)CCCCC2)NCCc2ccccc21 (centres undefined) | x | x | x | i | x | x | x | x | x | x | x | x
Cc1cc(O)c(C(C)C)cc1NC(=O)c1ccccc1Cl | -2.1 | i | i | i | -11 | i | x | x | x | x | x | x
Cc1ccccc1CNS(=O)(=O)c1ccccc1[N+](=O)[O-] | -1.1 | i | i | i | 0 | i | x | x | x | x | x | x
Cc1ccccc1C(=O)Oc1cccc(Nc2ncnc3ccccc23)c1 | -0.56 | i | 11* | -8.8* | -32 | -7.2* | 152* | 0.29* | 121%* | + | 132* | 0.15*
